Test results reported in ChEMBL document CHEMBL4152234, “Aminobenzothiazole derivatives stabilize the thermolabile p53 cancer mutant Y220C and show anticancer activity in p53-Y220C cell lines” (Eur J Med Chem, 2018).

How the values were obtained:
[1] = Solubility of the compound in water; format: physicochemical; conditions: buffer
[2] = system: Cellular tumor antigen p53 (Homo sapiens), P04637 [Y220C]; assay: Activation of p53 Y220C mutant in human NUGC3 cells assessed as change in BBC3 mRNA level at 60 uM after 18 hrs by RT-PCR method relative to control; format: cell-based
How it was run: (§1)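 p53 signalling qPCR array covering 84 genes. Cells were exposed for 18 h, with 0.5% DMSO in both compound and control samples. Total RNA was extracted and purified. Fold-changes were calculated by ΔΔCt using β2-microglobulin (B2M) as the housekeeping gene. Two independent biological replicates were run per cell line.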

[3] = system: Cellular tumor antigen p53 (Homo sapiens), P04637 [Y220C]; assay: Activation of p53 Y220C mutant in human NUGC3 cells assessed as change in APAF1 mRNA level at 60 uM after 18 hrs by RT-PCR method relative to control; format: cell-based; how it was run: as §1
[4] = system: Cellular tumor antigen p53 (Homo sapiens), P04637 [Y220C]; assay: Activation of p53 Y220C mutant in human NUGC3 cells assessed as change in CHEK2 mRNA level at 60 uM after 18 hrs by RT-PCR method relative to control; format: cell-based; how it was run: as §1
[5] = system: Cellular tumor antigen p53 (Homo sapiens), P04637 [Y220C]; assay: Activation of p53 Y220C mutant in human NUGC3 cells assessed as change in CCNG1 mRNA level at 60 uM after 18 hrs by RT-PCR method relative to control; format: cell-based; how it was run: as §1
[6] = system: Cellular tumor antigen p53 (Homo sapiens), P04637 [Y220C]; assay: Activation of p53 Y220C mutant in human NUGC3 cells assessed as change in CDKN1A mRNA level at 60 uM after 18 hrs by RT-PCR method relative to control; format: cell-based; how it was run: as §1
[7] = system: Cellular tumor antigen p53 (Homo sapiens), P04637 [Y220C]; assay: Activation of p53 Y220C mutant in human NUGC3 cells assessed as change in MYC mRNA level at 60 uM after 18 hrs by RT-PCR method relative to control; format: cell-based
How it was run: (§2)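 p53 signalling qPCR array covering 84 p53 pathway genes. Cells were exposed for 18 h, and compound and control wells both held 0.5% DMSO. Total RNA was extracted and purified. Fold-changes were calculated by the ΔΔCt method against the untreated sample, with β2-microglobulin (B2M) as the housekeeping gene. Each cell line was run in two independent biological replicates.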

[8] = system: Cellular tumor antigen p53 (Homo sapiens), P04637 [Y220C]; assay: Activation of p53 Y220C mutant in human NUGC3 cells assessed as change in PPM1D mRNA level at 60 uM after 18 hrs by RT-PCR method relative to control; format: cell-based; how it was run: as §2
[9] = system: Cellular tumor antigen p53 (Homo sapiens), P04637 [Y220C]; assay: Activation of p53 Y220C mutant in human NUGC3 cells assessed as change in PCNA mRNA level at 60 uM after 18 hrs by RT-PCR method relative to control; format: cell-based; how it was run: as §2
[10] = system: Cellular tumor antigen p53 (Homo sapiens), P04637 [Y220C]; assay: Activation of p53 Y220C mutant in human NUGC3 cells assessed as change in DNMT1 mRNA level at 60 uM after 18 hrs by RT-PCR method relative to control; format: cell-based; how it was run: as §1
[11] = system: Cellular tumor antigen p53 (Homo sapiens), P04637 [Y220C]; assay: Activation of p53 Y220C mutant in human NUGC3 cells assessed as change in HDAC1 mRNA level at 60 uM after 18 hrs by RT-PCR method relative to control; format: cell-based; how it was run: as §1
[12] = system: Cellular tumor antigen p53 (Homo sapiens), P04637 [Y220C]; assay: Activation of p53 Y220C mutant in human NUGC3 cells assessed as change in RELA mRNA level at 60 uM after 18 hrs by RT-PCR method relative to control; format: cell-based; how it was run: as §2
[13] = system: Cellular tumor antigen p53 (Homo sapiens), P04637 [Y220C]; assay: Activation of p53 Y220C mutant in human NUGC3 cells assessed as change in BCL2 mRNA level at 60 uM after 18 hrs by RT-PCR method relative to control; format: cell-based; how it was run: as §1
[14] = system: Cellular tumor antigen p53 (Homo sapiens), P04637 [Y220C]; assay: Activation of p53 Y220C mutant in human NUGC3 cells assessed as change in CDK1 mRNA level at 60 uM after 18 hrs by RT-PCR method relative to control; format: cell-based; how it was run: as §1
[15] = system: Cellular tumor antigen p53 (Homo sapiens), P04637 [Y220C]; assay: Activation of p53 Y220C mutant in human NUGC3 cells assessed as change in IL6 mRNA level at 60 uM after 18 hrs by RT-PCR method relative to control; format: cell-based; how it was run: as §2
[16] = target: T1, Cellular tumor antigen p53 (Homo sapiens, UniProt P04637); assay: Activation of p53 in human NUGC4 cells assessed as change in ATR mRNA level at 60 uM after 18 hrs by RT-PCR method relative to control; format: cell-based; conditions: read-out: FC; how it was run: as §2
[17] = target: T1, Cellular tumor antigen p53; assay: Activation of p53 in human NUGC4 cells assessed as change in ESR1 mRNA level at 60 uM after 18 hrs by RT-PCR method relative to control; format: cell-based; conditions: read-out: FC
How it was run: (§3)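 p53 signaling qPCR array of 84 p53-pathway genes. Cells were treated in 6-well plates for 18 h with 0.5% DMSO in compound and control samples. Total RNA was extracted and fold-changes were obtained by the ΔΔCt method against untreated control, with β2-microglobulin (B2M) as housekeeping gene. Two independent biological replicates per cell line.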

[18] = target: T1, Cellular tumor antigen p53; assay: Activation of p53 in human NUGC4 cells assessed as change in PRKCA mRNA level at 60 uM after 18 hrs by RT-PCR method relative to control; format: cell-based; conditions: read-out: FC
[19] = target: T1, Cellular tumor antigen p53; assay: Activation of p53 in human NUGC4 cells assessed as change in TNF mRNA level at 60 uM after 18 hrs by RT-PCR method relative to control; format: cell-based; conditions: read-out: FC
[20] = target: T1, Cellular tumor antigen p53; assay: Activation of p53 in human NUGC4 cells assessed as change in TP53 mRNA level at 60 uM after 18 hrs by RT-PCR method relative to control; format: cell-based; conditions: read-out: FC
[21] = target: T1, Cellular tumor antigen p53; assay: Activation of p53 in human NUGC4 cells assessed as change in MYC mRNA level at 60 uM after 18 hrs by RT-PCR method relative to control; format: cell-based; conditions: read-out: FC; how it was run: as §3
[22] = target: T1, Cellular tumor antigen p53; assay: Activation of p53 in human NUGC4 cells assessed as change in GADD45A mRNA level at 60 uM after 18 hrs by RT-PCR method relative to control; format: cell-based; conditions: read-out: FC; how it was run: as §3
[23] = target: T1, Cellular tumor antigen p53; assay: Activation of p53 in human NUGC4 cells assessed as change in NFKB1 mRNA level at 60 uM after 18 hrs by RT-PCR method relative to control; format: cell-based; conditions: read-out: FC
How it was run: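 p53-signalling qPCR array (84 pathway genes): cells treated 18 h in 0.5% DMSO, with DMSO-matched controls. Total RNA was extracted and fold-change quantified by the ΔΔCt method with β2-microglobulin (B2M) as housekeeping gene, normalized to the untreated sample. Two independent biological replicates per cell line.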

[24] = target: T1, Cellular tumor antigen p53; assay: Activation of p53 in human NUGC4 cells assessed as change in BCL2A1 mRNA level at 60 uM after 18 hrs by RT-PCR method relative to control; format: cell-based; conditions: read-out: FC; how it was run: as §2
[25] = target: T1, Cellular tumor antigen p53; assay: Activation of p53 in human NUGC4 cells assessed as change in NF1 mRNA level at 60 uM after 18 hrs by RT-PCR method relative to control; format: cell-based; conditions: read-out: FC; how it was run: as §3
[26] = target: T1, Cellular tumor antigen p53; assay: Activation of p53 in human NUGC4 cells assessed as change in TSC1 mRNA level at 60 uM after 18 hrs by RT-PCR method relative to control; format: cell-based; conditions: read-out: FC
[27] = target: T1, Cellular tumor antigen p53; assay: Activation of p53 in human NUGC4 cells assessed as change in EGR1 mRNA level at 60 uM after 18 hrs by RT-PCR method relative to control; format: cell-based; conditions: read-out: FC; how it was run: as §3
SW1088 = assay: Antiproliferative activity against human SW1088 cells harboring p53 R273C mutant assessed as cell viability at <40 uM after 72 hrs by CellTiter-Glo assay relative to control

- solubility [1]: Insoluble
- fold change (FC) [2]: 2.6
- fold change (FC) [3]: 1.2
- fold change (FC) [4]: 1.1
- fold change (FC) [5]: 1.2
- fold change (FC) [6]: 3.1
- fold change (FC) [7]: 2.4
- fold change (FC) [8]: 0.9
- fold change (FC) [9]: 0.8
- fold change (FC) [10]: 1.2
- fold change (FC) [11]: 0.6
- fold change (FC) [12]: 1.1
- fold change (FC) [13]: 1.7
- fold change (FC) [14]: 1.5
- fold change (FC) [15]: 6.4
- fold induction at 60 µM [16]: 0.9
- fold induction at 60 µM [17]: 8.1
- fold induction at 60 µM [18]: 1
- fold induction at 60 µM [19]: 1.1
- fold induction at 60 µM [20]: 0.8
- fold induction at 60 µM [21]: 0.7
- fold induction at 60 µM [22]: 1.7
- fold induction at 60 µM [23]: 0.8
- fold induction at 60 µM [24]: 6.1
- fold induction at 60 µM [25]: 0.8
- fold induction at 60 µM [26]: 1.1
- fold induction at 60 µM [27]: 0.7
SMILES: CCNC(=O)c1c(O)c(I)c(-n2cccc2)c2sc(N(CC)CC)nc12
- Activity (SW1088): >80%
